Measurements taken from ChEMBL document CHEMBL4024774 (J Med Chem, 2017).
Active and inactive are the calls of the source. The calls are words filed in the database; no cut-off is given here.

Assays:
[1] = Displacement of [3H]nisoxetine from Sprague-Dawley rat brain NET after 180 mins by liquid scintillation counting method
How it was run: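 Frontal cortex membranes from male Sprague-Dawley rats in 50 mM Tris, 120 mM NaCl, 5 mM KCl, pH 7.4. […] Nonspecific binding with 1 μM desipramine. Methanol level held constant across tubes. Filtered on GF/B filters in 0.05% PEI.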

[2] = biological target: Sodium-dependent serotonin transporter (Rattus norvegicus, UniProt P31652); assay: Displacement of [3H]citalopram from Sprague-Dawley rat brain SERT after 60 mins by liquid scintillation counting method
How it was run: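 Male Sprague-Dawley rat brain stem membranes in 50 mM Tris with 120 mM NaCl and 5 mM KCl, pH 7.4. […] Nonspecific binding with 10 μM fluoxetine. Filtered on GF/B filters presoaked in 0.3% PEI, scintillation counted.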

[3] = biological target: Sodium-dependent dopamine transporter (Rattus norvegicus, UniProt P23977); assay: Displacement of [3H]WIN35428 from Sprague-Dawley rat brain DAT after 120 mins by liquid scintillation counting method
How it was run: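 Rat striatal membranes (male Sprague-Dawley) in sucrose phosphate buffer pH 7.4. […] Terminated by filtration on GF/B filters presoaked in 0.05% PEI, then scintillation counting.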

[4] = tested on: Mus musculus; assay: Decrease in locomotory activity in Swiss Webster mouse at 56 mg/kg, ip after 1 hr relative to control; type: functional; set-up: scale not given: the % may be the effect or the level left
How it was run: (§1)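 Male Swiss Webster mice, ambulatory activity counted in 40 cm³ clear acrylic chambers over a 1 h session with no prior habituation. Drug given i.p. at 1 mL/kg immediately before the session. 6 mice per dose, each used once. Analysed by ANOVA then Dunnett's test against vehicle.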

[5] = biological target: T1, Sodium-dependent dopamine transporter (Homo sapiens, UniProt Q01959); assay: Inhibition of [3H]DA uptake at wild type human DAT expressed in African green monkey COS7 cells after 5 mins by beta scintillation counting method; type: cell-based
How it was run: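 COS7 cells transiently transfected with synthetic human DAT and assayed 2 days later. Preincubated with inhibitor (1 nM–1 mM, 12 concentrations) in HEPES uptake buffer pH 7.4 containing ascorbate and a COMT inhibitor. 6–10 nM [³H]DA added for 5 min at rt. Nonspecific uptake with 1 μM nomifensine. Cells lysed in SDS and scintillation counted. Run in triplicate. Ki from IC50 by Cheng–Prusoff.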

[6] = biological target: Voltage-gated inwardly rectifying potassium channel KCNH2 (Homo sapiens, UniProt Q12809); assay: Displacement of [3H]Dofetilide from human ERG expressed in HEK cells after 180 mins by scintillation counting method; type: cell-based
[7] = Selectivity ratio of IC50 for human ERG expressed in HEK cells to Ki for Sprague-Dawley rat brain DAT; type: cell-based
[8] = species: Homo sapiens; assay: Selectivity ratio of Ki for human DAT […] mutant expressed in African green monkey COS7 cells to Ki for wild type human DAT expressed in African green monkey COS7 cells; type: cell-based
How it was run: (§2)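 Whole COS7 cells transiently expressing human DAT WT or the Y156F mutant, washed in ice-cold uptake buffer. Incubated with [³H]WIN 35,428 and inhibitor (1 nM–1 mM, 12 concentrations) at 5 °C to equilibrium (>90 min). Triplicates. Ki from IC50 by nonlinear regression and Cheng–Prusoff. Ratio is Y156F Ki over WT Ki.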

[9] = tested on: Liver; assay: Metabolic stability in mouse liver microsomes assessed as parent compound remaining at 10 uM after 1 hr in presence of NADPH by LC/MS/MS analysis; type: ADME, microsome
How it was run: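 Mouse liver microsomes at 0.5 mg/mL with test compound at 10 μM final, in 100 mM potassium phosphate pH 7.4 with an NADPH regenerating system (1.3 mM NADPH). Reaction started by adding microsomes. Controls run without cofactor. Parent remaining measured by LC/MS/MS on a C18 column with formic acid/acetonitrile gradient. Triplicate.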

[10] = tested on: Mus musculus; assay: Effect on discriminating cocaine from saline in Swiss Webster mouse assessed as cocaine lever response at 0.3 to 30 mg/kg, ip administered 5 to 30 mins prior to training session relative to control; type: functional
How it was run: (§3)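 Testing began after ≥85% correct responding on 4 consecutive sessions. Test drug given i.p. at 0.1–30 mg/kg, 5 or 30 min before the session, with 10 consecutive responses on either lever reinforced. ED50 taken from a linear fit. Response rate expressed as % of saline. 6 mice.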

[11] = tested on: Mus musculus; assay: Effect on execution of behavioral task in Swiss Webster mouse assessed as overall group response rate at 0.3 to 30 mg/kg, ip relative to control; type: organism-based; settings: in vivo; how it was run: as §3
[12] = Inhibition of […] uptake at human DAT […] mutant expressed in African green monkey COS7 cells after 90 mins; type: cell-based; how it was run: as §2
[13] = biological target: T1, Sodium-dependent dopamine transporter; assay: Inhibition of […] uptake at wild type human DAT expressed in African green monkey COS7 cells after 90 mins; type: cell-based; how it was run: as §2
[14] = tested on: Mus musculus; assay: Decrease in locomotory activity in Swiss Webster mouse at 3 to 30 mg/kg, ip after 1 hr relative to control; type: functional, organism-based; how it was run: as §1

T1 sequence (Q01959 whole entry): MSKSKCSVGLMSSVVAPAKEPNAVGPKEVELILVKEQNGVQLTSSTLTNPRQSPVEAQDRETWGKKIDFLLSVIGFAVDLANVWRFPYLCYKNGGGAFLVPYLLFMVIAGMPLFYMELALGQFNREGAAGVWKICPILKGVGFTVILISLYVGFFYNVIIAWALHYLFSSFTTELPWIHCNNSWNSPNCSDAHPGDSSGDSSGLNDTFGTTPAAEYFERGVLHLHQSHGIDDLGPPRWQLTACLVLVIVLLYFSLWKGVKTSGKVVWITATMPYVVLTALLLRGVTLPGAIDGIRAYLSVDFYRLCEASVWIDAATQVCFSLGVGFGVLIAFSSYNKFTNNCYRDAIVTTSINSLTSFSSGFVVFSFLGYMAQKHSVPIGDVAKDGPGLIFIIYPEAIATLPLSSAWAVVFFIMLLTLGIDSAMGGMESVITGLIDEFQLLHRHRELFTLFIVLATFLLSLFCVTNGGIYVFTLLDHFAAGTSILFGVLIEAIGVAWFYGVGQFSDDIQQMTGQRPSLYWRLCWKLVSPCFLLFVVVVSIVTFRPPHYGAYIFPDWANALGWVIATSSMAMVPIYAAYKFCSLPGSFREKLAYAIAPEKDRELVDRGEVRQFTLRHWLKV
Sodium-dependent serotonin transporter, sequence (P31652 whole entry): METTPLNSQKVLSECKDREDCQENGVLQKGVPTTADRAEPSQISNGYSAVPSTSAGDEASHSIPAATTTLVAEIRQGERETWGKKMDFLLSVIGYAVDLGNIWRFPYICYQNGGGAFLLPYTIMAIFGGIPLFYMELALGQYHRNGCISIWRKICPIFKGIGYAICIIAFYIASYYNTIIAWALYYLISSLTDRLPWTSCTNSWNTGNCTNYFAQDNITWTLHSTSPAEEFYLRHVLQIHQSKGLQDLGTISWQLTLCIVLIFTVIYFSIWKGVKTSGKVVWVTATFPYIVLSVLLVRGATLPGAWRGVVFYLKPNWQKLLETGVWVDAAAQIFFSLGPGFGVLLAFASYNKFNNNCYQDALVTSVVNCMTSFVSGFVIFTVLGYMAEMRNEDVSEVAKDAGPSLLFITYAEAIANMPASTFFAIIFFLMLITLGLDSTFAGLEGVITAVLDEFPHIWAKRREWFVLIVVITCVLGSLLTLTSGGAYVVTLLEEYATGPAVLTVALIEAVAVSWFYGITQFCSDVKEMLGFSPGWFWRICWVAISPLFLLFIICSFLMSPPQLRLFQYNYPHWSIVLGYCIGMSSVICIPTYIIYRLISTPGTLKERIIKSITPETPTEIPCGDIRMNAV
Voltage-gated inwardly rectifying potassium channel KCNH2, sequence (Q12809 whole entry): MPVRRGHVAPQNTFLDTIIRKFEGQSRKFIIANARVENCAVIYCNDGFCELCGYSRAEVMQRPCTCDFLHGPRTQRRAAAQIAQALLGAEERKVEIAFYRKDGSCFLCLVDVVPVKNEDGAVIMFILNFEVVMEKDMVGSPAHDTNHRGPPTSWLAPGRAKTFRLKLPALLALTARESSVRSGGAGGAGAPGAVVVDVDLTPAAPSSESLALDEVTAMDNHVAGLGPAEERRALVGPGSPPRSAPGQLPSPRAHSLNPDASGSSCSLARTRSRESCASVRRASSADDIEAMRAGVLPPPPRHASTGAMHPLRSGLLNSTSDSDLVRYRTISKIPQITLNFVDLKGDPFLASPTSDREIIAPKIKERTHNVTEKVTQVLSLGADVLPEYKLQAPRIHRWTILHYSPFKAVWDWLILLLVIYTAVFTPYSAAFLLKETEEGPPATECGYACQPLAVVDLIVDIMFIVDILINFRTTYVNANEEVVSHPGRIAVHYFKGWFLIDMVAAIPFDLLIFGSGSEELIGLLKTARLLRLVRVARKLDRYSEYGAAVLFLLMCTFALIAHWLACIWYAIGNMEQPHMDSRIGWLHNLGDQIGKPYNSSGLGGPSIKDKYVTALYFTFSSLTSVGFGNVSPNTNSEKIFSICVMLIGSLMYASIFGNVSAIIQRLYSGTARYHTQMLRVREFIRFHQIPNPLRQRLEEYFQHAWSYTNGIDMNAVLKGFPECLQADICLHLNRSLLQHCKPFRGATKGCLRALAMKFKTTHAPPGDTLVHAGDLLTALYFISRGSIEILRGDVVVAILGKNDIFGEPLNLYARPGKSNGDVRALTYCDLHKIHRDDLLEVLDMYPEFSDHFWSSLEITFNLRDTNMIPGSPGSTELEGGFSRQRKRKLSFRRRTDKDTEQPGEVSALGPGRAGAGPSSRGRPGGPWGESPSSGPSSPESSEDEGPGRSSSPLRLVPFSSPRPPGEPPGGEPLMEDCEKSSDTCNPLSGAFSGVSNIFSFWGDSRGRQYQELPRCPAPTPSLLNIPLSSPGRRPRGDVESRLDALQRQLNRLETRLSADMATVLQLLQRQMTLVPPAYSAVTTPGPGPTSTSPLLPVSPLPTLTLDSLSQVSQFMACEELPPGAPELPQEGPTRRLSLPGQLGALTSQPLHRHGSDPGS
Sodium-dependent dopamine transporter (Rattus norvegicus, UniProt P23977), sequence (P23977 whole entry): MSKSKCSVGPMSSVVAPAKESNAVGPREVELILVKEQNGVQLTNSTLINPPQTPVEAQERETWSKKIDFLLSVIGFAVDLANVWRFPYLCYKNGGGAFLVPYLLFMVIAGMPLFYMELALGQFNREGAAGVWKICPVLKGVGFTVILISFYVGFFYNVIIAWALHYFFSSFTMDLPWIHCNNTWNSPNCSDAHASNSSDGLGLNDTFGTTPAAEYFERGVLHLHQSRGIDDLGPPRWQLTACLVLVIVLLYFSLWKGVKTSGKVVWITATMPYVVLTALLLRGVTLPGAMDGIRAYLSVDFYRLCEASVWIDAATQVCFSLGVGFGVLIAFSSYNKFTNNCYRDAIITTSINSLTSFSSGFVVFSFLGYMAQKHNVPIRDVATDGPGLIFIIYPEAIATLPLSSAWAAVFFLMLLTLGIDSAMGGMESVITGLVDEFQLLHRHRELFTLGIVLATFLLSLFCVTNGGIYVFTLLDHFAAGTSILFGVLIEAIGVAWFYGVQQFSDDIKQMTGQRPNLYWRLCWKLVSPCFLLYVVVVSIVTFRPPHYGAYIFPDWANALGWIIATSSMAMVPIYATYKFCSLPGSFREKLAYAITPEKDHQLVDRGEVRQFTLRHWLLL

Fc1ccc(C(NC2CC3CCC(C2)N3CCN2CCCCC2)c2ccc(F)cc2)cc1 (stereo not drawn)
Ki [1]: 612 nM
Ki [2]: 3780 nM
Ki [3]: 10.6 nM

CN(C)CCN1C2CCC1CC(OC(c1ccc(F)cc1)c1ccc(F)cc1)C2 (stereo not drawn)
Activity [4]: 14%
Ki [5]: 47 nM
IC50 [6]: 8230 nM
Ki [1]: 933 nM
Selectivity ratio [7]: 686
Ratio Ki [8]: 6.3
Stability [9]: 88%
Activity [10]: 23%
Activity [11]: < 50%
Ki [2]: 3150 nM
Ki [12]: 63 nM
Ki [3]: 12 nM
Ki [13]: 10 nM
Activity [14]: Active

NCCN1C2CCC1CC(OC(c1ccc(F)cc1)c1ccc(F)cc1)C2 (stereo not drawn)
Ki [1]: 1420 nM
Ki [2]: 4600 nM
Ki [3]: 5.59 nM

CN1C2CCC1[C@@H](c1cc(-c3ccccc3)no1)[C@@H](OC(c1ccc(F)cc1)c1ccc(F)cc1)C2 (mixture of isomers)
Ki [5]: 1300 nM
Ki [1]: 1100 nM
Ratio Ki [8]: 2.4
Ki [2]: 3830 nM
Ki [12]: 3490 nM
Ki [3]: 60.8 nM
Ki [13]: 1480 nM

CN1C2CCC1[C@@H](c1cc(-c3ccccc3)no1)C(OC(c1ccc(F)cc1)c1ccc(F)cc1)C2 (single isomer, unassigned)
Ki [5]: 212 nM
Ki [1]: 413 nM
Ratio Ki [8]: 6.5
Ki [2]: 1320 nM
Ki [12]: 183 nM
Ki [3]: 14.4 nM
Ki [13]: 28 nM

CCOC(=O)[C@@H]1C2CCC(C[C@@H]1OC(c1ccc(F)cc1)c1ccc(F)cc1)N2C[C@H](N)C(C)C (mixture of isomers)
Ki [5]: 1050 nM
Ki [1]: 4470 nM
Ratio Ki [8]: 7.1
Ki [2]: 1370 nM
Ki [12]: 1560 nM
Ki [3]: 53.8 nM
Ki [13]: 221 nM

Cc1ccc(-c2cc(C3C(c4ccc(Cl)cc4)CC4CCC3N4C)on2)cc1 (stereo not drawn)
Ki [5]: 16 nM
Ki [1]: 1170 nM
Ratio Ki [8]: 4
Ki [2]: 23500 nM
Ki [12]: 140 nM
Ki [3]: 10.7 nM
Ki [13]: 35 nM

CCOC(=O)[C@@H]1C2CCC(C[C@@H]1OC(c1ccc(F)cc1)c1ccc(F)cc1)N2CC1CC1 (mixture of isomers)
Ki [1]: 555 nM
Ki [2]: 3730 nM
Ki [3]: 12 nM

CN1C2CCC1[C@@H](c1cc(-c3ccc(Cl)cc3)no1)[C@@H](OC(c1ccc(F)cc1)c1ccc(F)cc1)C2 (mixture of isomers)
Ki [1]: 1580 nM
Ki [2]: 756 nM
Ki [3]: 66.6 nM

CN(C)CCN1C2CCC1CC(NC(c1ccc(F)cc1)c1ccc(F)cc1)C2 (stereo not drawn)
Ki [5]: 40 nM
IC50 [6]: 5480 nM
Ki [1]: 4010 nM
Selectivity ratio [7]: 383
Ratio Ki [8]: 20
Ki [2]: 12000 nM
Ki [12]: 202 nM
Ki [3]: 14.3 nM
Ki [13]: 16 nM

Fc1ccc(C(OC2CC3CCC(C2)N3CC2CC2)c2ccc(F)cc2)cc1 (stereo not drawn)
IC50 [6]: 3960 nM
Ki [1]: 1640 nM
Selectivity ratio [7]: 161
Ki [2]: 1420 nM
Ki [3]: 24.6 nM

CCOC(=O)[C@@H]1C2CCC(C[C@@H]1OC(c1ccc(F)cc1)c1ccc(F)cc1)N2CCc1c[nH]c2ccccc12 (mixture of isomers)
Ki [5]: 944 nM
Ki [1]: 1450 nM
Ki [2]: 746 nM
Ki [12]: 1080 nM
Ki [3]: 26.1 nM
Ki [13]: 147 nM

C=C[C@@H]1C2CCC(C[C@@H]1OC(c1ccc(F)cc1)c1ccc(F)cc1)N2CCN(C)C (mixture of isomers)
Ki [2]: 5100 nM
Ki [3]: 13.5 nM

Cc1ccc(-c2cc([C@@H]3C4CCC(C[C@@H]3OC(c3ccc(F)cc3)c3ccc(F)cc3)N4C)on2)cc1 (mixture of isomers)
Ki [1]: 2710 nM
Ki [2]: 4410 nM
Ki [3]: 93.5 nM

Cc1ccc(C2CC3CCC(C2c2cc(-c4ccc(Cl)cc4)no2)N3C)cc1 (stereo not drawn)
Ki [5]: 9.7 nM
Ki [1]: 887 nM
Ratio Ki [8]: 9
Ki [2]: 29100 nM
Ki [12]: 242 nM
Ki [3]: 8.55 nM
Ki [13]: 27 nM

CC(C)[C@@H](N)CN1C2CCC1CC(NC(c1ccc(F)cc1)c1ccc(F)cc1)C2 (stereo partly drawn)
Ki [1]: 2350 nM
Ki [2]: 5400 nM
Ki [3]: 21 nM

CCCCN1C2CCC1CC(NC(c1ccc(F)cc1)c1ccc(F)cc1)C2 (stereo not drawn)
Ki [5]: 62 nM
Ratio Ki [8]: 15
Ki [12]: 355 nM
Ki [13]: 24 nM

CN1C2CCC1[C@@H](c1cc(-c3ccc(F)cc3)no1)[C@@H](OC(c1ccc(F)cc1)c1ccc(F)cc1)C2 (mixture of isomers)
Ki [1]: 1640 nM
Ki [2]: 2990 nM
Ki [3]: 69.2 nM

Fc1ccc(C(OC2CC3CCC(C2)N3CCN2CCCCC2)c2ccc(F)cc2)cc1 (stereo not drawn)
Ki [1]: 370 nM
Ki [2]: 1460 nM
Ki [3]: 13.2 nM

CC(C)[C@@H](N)CN1C2CCC1CC(OC(c1ccc(F)cc1)c1ccc(F)cc1)C2 (stereo partly drawn)
Ki [5]: 133 nM
Ki [1]: 2130 nM
Selectivity ratio [7]: 345
Ratio Ki [8]: 3.8
Ki [2]: 3870 nM
Ki [12]: 307 nM
Ki [3]: 13.2 nM
Ki [13]: 81 nM

Fc1ccc(C(OC2CC3CCC(C2)N3CCc2c[nH]c3ccccc23)c2ccc(F)cc2)cc1 (stereo not drawn)
Ki [1]: 7350 nM
Ratio Ki [8]: 6.7
Ki [2]: 490 nM
Ki [12]: 1700 nM
Ki [3]: 29.2 nM
Ki [13]: 253 nM
